These results are taken from ChEMBL document CHEMBL1240520, “Synthesis of heterocycle-based analogs of resveratrol and their antitumor and vasorelaxing properties” (Bioorg Med Chem, 2010).

Calls of active or inactive are those of the source. The rule behind the calls is not given here.

For test [1], the system named is Aorta. The test is described as follows: Vasorelaxant activity in Wistar rat aortic rings assessed as reduction in KCL-induced contractile tone at 30 uM. The test is classed as functional. Summed up: (§1)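 Endothelium-denuded thoracic aortic rings from male normotensive Wistar rats (250–350 g), equilibrated 60 min, precontracted with KCl 30 mM. Compounds added cumulatively at threefold increasing concentrations up to 30 µM. Efficacy is the maximal relaxation, or the response at 30 µM, as % of KCl tone. pIC50 is −log molar concentration halving tone, not calculated below 50% efficacy; mean ± SE, 5–10 experiments.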

The next test relates to MDA-MB-231. Nature of the test: Antitumor activity against human MDA-MB-231 cells after 6 days by SRB assay. It counts as functional, cell-based. The conditions noted are these: MDA-MB-231, 144 h. Summed up: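 MDA-MB-231 cells in DMEM with 5% FBS, 37 °C, 5% CO2, seeded 1.3 × 10³ cells/well and adhered 24 h; treated 0.25 to 64 µM (five wells per treatment, vehicle EtOH or DMSO) for 6 days. TCA-fixed, SRB-stained, OD 540 nm. Proliferation index = OD at day 6 / OD at time zero; IC50 from means of three independent experiments.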
(The SRB assay estimates cell density from bound dye.)

In test [2] the test system is Aorta. Nature of the test: Vasorelaxant activity in Wistar rat aortic rings assessed as reduction in KCL-induced contractile tone. The test is classed as functional, tissue-based. The gist of the method: as §1
In test [3] the test system is Aorta. The test is described as follows: Vasorelaxant activity in Wistar rat aortic rings assessed as reduction in KCL-induced contractile tone in presence of tetraethylammonium chloride. It counts as functional, tissue-based.

For the compound `Oc1cc(O)cc(-c2nc3cccc(O)c3s2)c1`, the Emax – broadly, the size of the effect at its maximum, as opposed to the concentration needed – at 30 µM with Aorta [1] was determined as 76.8%. The IC50 (in general, the point on the concentration scale where inhibition reaches its midpoint) is 18.1 µM with MDA-MB-231 and 15.5 µM with Aorta [2]. Also, in the test with Aorta [3], the result was inactive.
As to `Oc1ccc(/C=C/c2cc(O)cc(O)c2)cc1` [RESVERATROL], in the test on Aorta [1], the Emax at 30 µM came out at 83%. In addition, the IC50 in the test on Aorta [2] is 6.92 µM. In the test on Aorta [3], the result was inactive.
On the same counts, the results for `Oc1cc(O)cc(-c2ccc3cc(O)ccc3c2)c1` are 78.5%, 12.9 µM and “inactive”.
Consider `Oc1cc(O)cc(-c2nc3ccc(O)cc3s2)c1`, for which the Emax at 30 µM with Aorta [1] was 88.2%. The IC50 in the test with MDA-MB-231 was 19.4 µM; in the test with Aorta [2], 12 µM. For the same compound, the result in the test with Aorta [3] was Active.
On the same counts, the results for `Oc1ccc(-c2nc3c(O)cc(O)cc3s2)cc1` are 80.6%, > 100 µM, 12.6 µM and “inactive”.
On the same counts, the results for `Oc1cc(O)cc(-c2cc3cc(O)ccc3o2)c1` are 77.2%, 46.1 µM, 15.5 µM and “inactive”.
As for `Oc1ccc(-c2nc3cc(O)cc(O)c3s2)cc1`, in the test with Aorta [1], the Emax at 30 µM was 39.6%. Besides, in the test with MDA-MB-231, the IC50 came out at 67.6 µM. The result in the test on Aorta [3] was inactive.
Regarding `Oc1cc(O)cc(-c2cnc3cc(O)ccc3c2)c1`, the Emax at 30 µM in the test on Aorta [1] is 17.2%. The compound also showed an IC50 with MDA-MB-231 of 17.4 µM.
Regarding `Oc1cc(O)cc(-c2cc3ccc(O)cc3nc2Cl)c1`, in the test with Aorta [1], the Emax at 30 µM was 84.6%. The values for the IC50 in the test on MDA-MB-231 and in the test on Aorta [2] were 47.4 µM and 15.8 µM, respectively. For the same compound, the result in the test with Aorta [3] was inactive.
As for `O/N=C/c1ccc(-c2cc(O)cc(O)c2)cc1O` [SALICYLALDOXIME], the result in the test on Aorta [3] was Active.
